Assay [1] deals with Oryctolagus cuniculus. The assay is described as follows: In vitro antiaggregation activity against PAF-acether induced platelet aggregation when administered at dose of 1 uM/Kg after 2 minutes. The format is functional.
The species named for assay [2] is Oryctolagus cuniculus. In words: In vitro aggregant (agonist) activity inducing platelet aggregation.
The test system of assay [3] is Oryctolagus cuniculus. The assay is described as follows: […] antagonistic activity against platelet aggregation. The format is functional.
For assay [4], the system named is Cavia porcellus. In words: In vivo activity for protection against acetylcholine-induced bronchoconstriction in guinea pig after 5 min of intravenous administration (1 mg/kg). The class given is functional.
Assay [5] relates to Cavia porcellus. The assay is described as follows: In vivo activity for protection against PAF acether induced thrombocytopenia in guinea pig after 5 min of intravenous administration (2 mg/kg). The class given is functional. Summed up:
(§1)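 Male Hartley guinea pigs (450-500 g), urethane 1.25 g/kg ip, pancuronium 2 mg/kg, ventilated (50 strokes/min, 10 mL/kg). Antagonist iv 5 min before PAF 100 ng/kg iv. Konzett-Rossler lung inflation resistance vs control group; platelet counts from carotid blood 1 min before and after PAF. Percent inhibition per dose.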

For assay [6], the system named is Oryctolagus cuniculus. In words: […] antagonistic activity against collagen induced platelet aggregation at a concentration of 40 ug/mL. The format is functional. In short, it runs like this: (§2)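 Rabbit PRP (male New Zealand, citrated cardiac-puncture blood, 300g 10 min; 300 000 per µL). Antagonist added to stirred PRP 2 min before PAF (5×10⁻⁸ M), collagen (40 µg/mL) or arachidonic acid (2×10⁻⁴ M). Born turbidimetric aggregometry; inhibition vs control aggregation; IC50 from dose-response curves. Compounds dissolved in ethanol 10 mg/mL stock, diluted in saline.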

The subject of assay [7] is Cavia porcellus. In words: In vivo activity for protection against acetylcholine-induced bronchoconstriction in guinea pig after 5 min of intravenous administration (2 mg/kg). The format is functional.
Assay [8] has as its system Cavia porcellus. The assay is described as follows: In vivo activity for protection against histamine induced bronchoconstriction in guinea pig after 5 min of intravenous administration (1 mg/kg). The class given is functional.
Assay [9] concerns Cavia porcellus. The assay is described as follows: In vivo activity for protection against PAF-acether induced bronchoconstriction in guinea pig after 5 min of intravenous administration (0.5 mg/kg). The format is functional. In short, it runs like this: as §1
Assay [10] relates to Oryctolagus cuniculus. The assay is described as follows: […] antagonistic activity against arachidonic-acid induced platelet aggregation at a concentration of 2*10e-4 M. The class given is functional. In short, it runs like this: as §2
The test system of assay [11] is Rattus norvegicus. The assay is described as follows: In vivo activity for protection against acetylcholine induced hypotension in rat after 5 mins of intravenous administration (2 mg/kg). The class given is functional. Summed up: (§3)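 Male Sprague-Dawley rats (280-300 g), pentobarbital 50 mg/kg ip; jugular iv dosing, carotid pressure recorded. Same protocol as the PAF challenge but using acetylcholine 1 µg/kg iv as agonist: control response, antagonist, then re-challenge. One antagonist dose per rat; percent inhibition per dose.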

Assay [12] relates to Oryctolagus cuniculus. In words: […] antagonistic activity against PAF induced platelet aggregation at a concentration of 5 x 10e-8 M. The format is functional. In short, it runs like this: as §2
For assay [13], the system named is Cavia porcellus. The assay is described as follows: In vivo activity for protection against histamine induced bronchoconstriction in guinea pig after 5 min of intravenous administration (2 mg/kg). The class given is functional.
In assay [14] the test system is Rattus norvegicus. The assay is described as follows: In vivo activity for protection against PAF acether induced hypotension in rat after 5 mins of intravenous administration (1 mg/kg). The class given is functional. In short, it runs like this: (§4)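 Male Sprague-Dawley rats (280-300 g), pentobarbital 50 mg/kg ip; jugular iv dosing, carotid arterial pressure by transducer. Control response to PAF 0.3 µg/kg iv, then antagonist; PAF 0.3 µg/kg re-injected and hypotension recorded. One antagonist dose per rat; percent inhibition per dose.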

In assay [15] the test system is Cavia porcellus. In words: In vivo activity for protection against PAF-acether induced bronchoconstriction in guinea pig after 5 min of intravenous administration (2 mg/kg). The format is functional. In short, it runs like this:
as §1

In assay [16] the test system is Cavia porcellus. In words: In vivo activity for protection against PAF-acether induced bronchoconstriction in guinea pig after 5 min of intravenous administration (1 mg/kg). The format is functional. In short, it runs like this:
as §1

In assay [17] the test system is Rattus norvegicus. In words: In vivo activity for protection against PAF acether induced hypotension in rat after 5 mins of intravenous administration (2 mg/kg). The format is functional. Summed up: as §4
The subject of assay [18] is Cavia porcellus. In words: In vivo activity for protection against PAF acether induced thrombocytopenia in guinea pig after 5 min of intravenous administration (1 mg/kg). The format is functional. Summed up: as §1
In assay [19] the test system is Rattus norvegicus. In words: In vivo activity for protection against acetylcholine induced hypotension in rat after 5 mins of intravenous administration (1 mg/kg). The format is functional. In short, it runs like this: as §3
In assay [20] the test system is Cavia porcellus. In words: In vivo activity for protection against acetylcholine induced bronchoconstriction in guinea pig after 5 min of intravenous administration (2 mg/kg). The class given is functional.
In assay [21] the test system is Oryctolagus cuniculus. The assay is described as follows: […] antagonistic activity against PAF induced platelet aggregation (5 x 10e-8 M ). The format is functional. Summed up: as §2
Assay [22] concerns Rattus norvegicus. The assay is described as follows: In vivo activity for protection against acetylcholine induced hypotension in rat after 5 mins of intravenous administration (5 mg/kg). The format is functional. Summed up: as §3
The subject of assay [23] is Rattus norvegicus. The assay is described as follows: In vivo activity for protection against PAF acether induced hypotension in rat after 5 mins of intravenous administration (5 mg/kg). The format is functional. In short, it runs like this:
as §4

Assay [24] relates to Oryctolagus cuniculus. The assay is described as follows: […] antagonistic activity against arachidonic-acid induced platelet aggregation (2*10e-4 M). The format is functional. Summed up:
as §2

Assay [25] concerns Cavia porcellus. The assay is described as follows: In vivo activity for protection against PAF acether induced bronchoconstriction in guinea pig after 5 min of intravenous administration (2 mg/kg). The class given is functional. In short, it runs like this: as §1
Assay [26] deals with Cavia porcellus. The assay is described as follows: In vivo activity for protection against acetylcholine induced bronchoconstriction in guinea pig after 5 min of intravenous administration (5 mg/kg). The class given is functional.
Assay [27] deals with Oryctolagus cuniculus. The assay is described as follows: […] antagonistic activity against collagen induced platelet aggregation (40 ug/mL). The format is functional. Summed up: as §2
The subject of assay [28] is Cavia porcellus. In words: In vivo activity for protection against PAF acether induced bronchoconstriction in guinea pig after 5 min of intravenous administration (1 mg/kg). The format is functional. In short, it runs like this: as §1
Assay [29] has as its system Cavia porcellus. In words: In vivo activity for protection against PAF acether induced bronchoconstriction in guinea pig after 5 min of intravenous administration (0.5 mg/kg). The format is functional. Summed up:
as §1

Assay [30] deals with Cavia porcellus. The assay is described as follows: In vivo activity for protection against acetylcholine induced bronchoconstriction in guinea pig after 5 min of intravenous administration (1 mg/kg). The class given is functional.
For assay [31], the system named is Cavia porcellus. In words: In vivo activity for protection against PAF acether induced thrombocytopenia in guinea pig after 5 min of intravenous administration (0.5 mg/kg). The format is functional. In short, it runs like this:
as §1

EC50, ED50 and Protection data for nine molecules are collected here from ChEMBL document CHEMBL1124037, “Structure-activity relationship in PAF-acether. 4. Synthesis and biological activities of carboxylate isosteres” (J Med Chem, 1988).

By EC50 is commonly meant the concentration that produces a half-maximal response. `CCCCCCCCCCCCCCCCCCOCC(COC(=O)CC[N+](C)(C)C)OC(C)=O` (stereo unspecified): the values for the EC50 in the assay with Oryctolagus cuniculus [1] and in the assay filed under Oryctolagus cuniculus [2] were 24 µM and above 100 µM, respectively.

`CCCCCCCCCCCCCCCCCCOC[C@H](COC(=O)CCCC[N+](C)(C)C)OC(C)=O.[I-]` registered an ED50 in the assay on Oryctolagus cuniculus [3] above 100 µM. For the same molecule, the Protection in the assay with Cavia porcellus [4] is on record as 21%; in the assay on Cavia porcellus [5], 57%; with Cavia porcellus [7], 0%; with Cavia porcellus [8], 35%; with Cavia porcellus [9], 79%; in the assay with Rattus norvegicus [11] it was 5%. The Protection with Cavia porcellus [13] came to 20%; with Rattus norvegicus [14], 18%; with Cavia porcellus [15] it was 88%; with Cavia porcellus [16], 90%; in the assay with Rattus norvegicus [17], 32%; in the assay on Cavia porcellus [18] it was 38%. The Protection in the assay on Rattus norvegicus [19] was found to be 18%. Also, the figures for the EC50 with Oryctolagus cuniculus [6], in the assay with Oryctolagus cuniculus [10] and with Oryctolagus cuniculus [12] were around 90 µM, above 100 µM and 20 µM, respectively.

Turning to `CCCCCCCCCCCCCCCCCCOCC(COC(=O)CCC[N+](C)(C)C)OC(C)=O` (stereo unspecified), the values for the concentration for a half-maximal effect (EC50) with Oryctolagus cuniculus [1] and in the assay listed under Oryctolagus cuniculus [2] were 12 µM and above 100 µM, respectively.

For the molecule `CCCCCCCCCCCCCCCCCCNC(=O)OCC(COC(=O)CCCC[N+](C)(C)C)OC(C)=O.[I-]` (stereo unspecified), the Protection in the assay on Cavia porcellus [20] is on record as 79%; in the assay on Rattus norvegicus [22], 74%; in the assay on Cavia porcellus [5], 38%; with Rattus norvegicus [23], 58%; with Rattus norvegicus [11], 63%; in the assay with Cavia porcellus [25] it was 90%. In addition, the Protection amounted to 17% in the assay on Cavia porcellus [13], 80% in the assay with Cavia porcellus [26], 46% in the assay with Rattus norvegicus [17] and 88% in the assay on Cavia porcellus [28]. Moreover, the concentration for a half-maximal effect (EC50) in the assay with Oryctolagus cuniculus [21] is 13 µM; with Oryctolagus cuniculus [24], above 100 µM; in the assay on Oryctolagus cuniculus [27] it was 70 µM. Moreover, the ED50 in the assay with Oryctolagus cuniculus [3] is above 100 µM.

For `CCCCCCCCCCCCCCCCCCOC[C@@H](COC(=O)CCCC[N+](C)(C)C)OC(C)=O.[I-]`, the Protection with Cavia porcellus [20] was determined as 0%; with Cavia porcellus [5], 49%; with Cavia porcellus [8], 0%; in the assay on Cavia porcellus [29], 61%; in the assay on Rattus norvegicus [11] it was 20%; with Cavia porcellus [25], 93%. The Protection worked out at 0% in the assay on Cavia porcellus [13]; 12% with Rattus norvegicus [14]; 0% in the assay with Cavia porcellus [30]; 34% in the assay with Rattus norvegicus [17]; 91% with Cavia porcellus [28]; 63% with Cavia porcellus [18]. In addition, in the assay with Rattus norvegicus [19], the Protection stood at 16%. Further, the results for the EC50 in the assay on Oryctolagus cuniculus [21], with Oryctolagus cuniculus [24] and in the assay with Oryctolagus cuniculus [27] were 11 µM, above 100 µM and 84 µM, respectively. Moreover, in the assay with Oryctolagus cuniculus [3], the ED50 is above 100 µM.

Regarding `CCCCCCCCCCCCCCCCCCOCC(COC(=O)CCCC[N+](C)(C)C)OC(C)=O` (stereo unspecified), the figures for the half-maximal effective concentration (EC50) in the assay with Oryctolagus cuniculus [1] and in the assay listed under Oryctolagus cuniculus [2] were 18 µM and above 100 µM, respectively.

With `CCCCCCCCCCCCCCCCCCOCC(COC(=O)CCCC[N+](C)(C)C)OCC.[I-]` (stereo unspecified), the Protection was determined as 9% with Cavia porcellus [20]; 55% in the assay on Cavia porcellus [5]; 0% with Cavia porcellus [8]; 69% in the assay with Cavia porcellus [9]; 17% in the assay on Rattus norvegicus [11]; 0% in the assay on Cavia porcellus [13]. The Protection came to 73% in the assay with Cavia porcellus [15]; 77% in the assay on Cavia porcellus [16]; 0% in the assay with Cavia porcellus [30]; 20% in the assay with Rattus norvegicus [17]; 24% with Cavia porcellus [18]. The concentration for a half-maximal effect (EC50) was 8 µM in the assay on Oryctolagus cuniculus [21], above 100 µM in the assay with Oryctolagus cuniculus [24] and 60 µM in the assay on Oryctolagus cuniculus [27]. The molecule further came in with an ED50 in the assay on Oryctolagus cuniculus [3] above 100 µM.

For `CCCCCCCCCCCCCCCCCCOCC(COC(=O)CCC[n+]1ccccc1)OCC.[Cl-]` (stereo unspecified), the Protection in the assay with Cavia porcellus [20] is recorded as 16%; in the assay with Cavia porcellus [5], 60%; in the assay on Cavia porcellus [8], 16%; in the assay with Cavia porcellus [9] it was 60%; with Rattus norvegicus [11] it was 22%; with Cavia porcellus [13] it was 8%. Besides, the Protection stood at 51% with Rattus norvegicus [14]; 100% with Cavia porcellus [16]; 34% in the assay on Cavia porcellus [30]; 53% with Rattus norvegicus [17]; 52% in the assay on Cavia porcellus [18]; 20% in the assay on Rattus norvegicus [19]. For the same molecule, the EC50 was 1.5 µM with Oryctolagus cuniculus [21], above 100 µM with Oryctolagus cuniculus [24] and 100 µM with Oryctolagus cuniculus [27]. For the same molecule, the ED50 with Oryctolagus cuniculus [3] is above 100 µM.

As for `CCCCCCCCCCCCCCCCCCNC(=O)OCC(COP(=O)([O-])OCC[n+]1ccsc1)OC` (stereo unspecified), the half-maximal effective concentration (EC50) came to 30.5 µM in the assay with Oryctolagus cuniculus [21] and 89 µM with Oryctolagus cuniculus [27]. The ED50 with Oryctolagus cuniculus [3] is above 100 µM. The Protection is on record as 69% in the assay on Cavia porcellus [5]; 53% in the assay on Cavia porcellus [29]; 85% in the assay with Cavia porcellus [25]; 45% in the assay with Rattus norvegicus [14]; 32% with Cavia porcellus [31]; 72% in the assay on Cavia porcellus [28]. Besides, the Protection amounted to 62% in the assay with Cavia porcellus [18] and 0% with Rattus norvegicus [19].
